# Source: PubChem BioAssay
# KCNK3 inh: human KCNK3 channel inhibition, primary screen | AID 602410 | O14649 | CHO-KCNK3 thallium flux, FluxOR fluorescence; stronger effect = lower value | B-score at 10 µM | actives 0.84% (n = 340,000);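 active = B-score under library mean minus 4 SD, starting fluorescence ratio at most library mean plus 5 SD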;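 note: more negative B-score means stronger inhibition of thallium flux through KCNK3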
# KCNK9 inh: inhibitors of human KCNK9 two-pore domain potassium channel. Q9NPC2. HEK293 KCNK9, FluxOR thallium flux fluorescence; stronger effect = lower value. B-score at 10 µM. actives 1.2% (n = 310,000);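 active = ratio B-score over 3 SD below the library mean, with starting fluorescence within 5 SD of its mean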;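 note: negative B-score means less thallium flux so channel inhibition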
# hERG rescue: compounds protecting human hERG from proarrhythmic drug block; activation (rescue from dofetilide block), less the hit threshold, % at 10 µM; actives 0.51% (n = 310,000); AID 1511; CHO-hERG, FluxOR thallium flux, dofetilide IC70 present;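 active = activation above the mean of controls blocked by dofetilide plus 5 SD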;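 note: thallium influx through hERG after potassium depolarization seen as dye fluorescence rise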
# KCNQ1 pot: potentiators or activators of human KCNQ1 potassium channel. B-score at 10 µM. actives 0.35% (n = 310,000). AID 2648. P51787. CHO-K1 KCNQ1, thallium flux FluxOR fluorescence; stronger effect = higher value;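 active = fluorescence ratio B-score, a plate-corrected score, at least three library SD, with initial intensity B-score within 5 SD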
# Target sequence (P51787 whole entry, looked up): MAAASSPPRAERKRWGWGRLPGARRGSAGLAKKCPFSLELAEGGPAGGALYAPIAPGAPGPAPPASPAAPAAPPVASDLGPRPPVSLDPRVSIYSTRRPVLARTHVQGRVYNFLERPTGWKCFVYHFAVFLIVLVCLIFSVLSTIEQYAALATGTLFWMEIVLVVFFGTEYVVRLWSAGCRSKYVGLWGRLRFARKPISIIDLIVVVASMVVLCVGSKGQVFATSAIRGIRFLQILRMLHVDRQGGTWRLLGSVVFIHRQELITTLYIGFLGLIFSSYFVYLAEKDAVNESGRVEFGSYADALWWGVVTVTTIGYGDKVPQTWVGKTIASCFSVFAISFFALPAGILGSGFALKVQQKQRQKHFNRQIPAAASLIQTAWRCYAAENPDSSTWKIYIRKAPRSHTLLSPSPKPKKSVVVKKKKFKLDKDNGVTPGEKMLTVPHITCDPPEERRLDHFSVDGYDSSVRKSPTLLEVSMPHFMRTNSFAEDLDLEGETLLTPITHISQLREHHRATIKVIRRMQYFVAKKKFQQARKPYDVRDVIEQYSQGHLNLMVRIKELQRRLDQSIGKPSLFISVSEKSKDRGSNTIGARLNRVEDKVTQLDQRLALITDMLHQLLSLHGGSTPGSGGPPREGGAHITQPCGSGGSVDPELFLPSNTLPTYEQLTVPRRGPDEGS
#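 Assay system: CHO-K1 cells stably expressing KCNQ1. Medium: assay buffer for compound exposure, DMSO matched across wells. Timing: 37 °C overnight plating, 90-min dark dye load, 20-min compound pretreatment. Signal: kinetic FluxOR fluorescence, 10 s baseline plus 110 s post-stimulus.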
# KCNQ1 inh: human KCNQ1 channel inhibition; P51787; CHO-K1 KCNQ1, FluxOR thallium flux fluorescence; stronger effect = higher value; B-score at 10 µM; actives 1.3% (n = 310,000);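 active = compounds whose thallium flux B-score, printed positive for inhibition, exceeds three library SD while starting fluorescence stays within three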;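 note: channel opened by potassium depolarization with thallium stimulus after 20 min compound exposure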
# KCNK9 block conf: human KCNK9 inhibitor confirmation; shares compounds with KCNK9 inh; HEK293 KCNK9 cells, FluxOR thallium flux fluorescence; inhibition, % at 10 µM; actives 43% (n = 4,900); AID 492992;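 active = thallium signal inhibited by more than 5 SD of the compound-free buffer control wells, on both duplicate plates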;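 note: 0% = assay buffer control wells without compound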
# Kir2-1 spec: selectivity of KCNK9 modulators against mouse Kir2.1; shares compounds with KCNK9 inh; Kir2.1 cells, FluxOR thallium flux fluorescence; inhibition, % at 10 µM; actives 4% (n = 4,900); AID 492993;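 active = thallium signal drop more than 5 SD beyond the mean of the no-compound control wells, seen in both duplicate plates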;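 note: signal is fluorescence rise after thallium addition divided by baseline fluorescence; plate controls were assay buffer only for no effect and full block by chlorpromazine control for full effect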
# KCNK9 uninduced: second check of KCNK9 modulator effects in non-induced HEK293 cells | actives 40% (n = 4,900) | inhibition, % at 10 µM | shares compounds with KCNK9 inh | AID 492997 | FluxOR thallium flux;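 active = thallium signal drop beyond 5 SD of the untreated control mean, on both duplicate plates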;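 note: plate controls were buffer only IC0 wells for no effect and SID17386958 at its maximal inhibitory level for full effect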
# The depositor's hits bear a star; i = inactive; x = no result given. This is a sample that favours compounds with a hit; in the whole collection about 3.1% have one here.
SMILES,KCNK3 inh,KCNK9 inh,hERG rescue,KCNQ1 pot,KCNQ1 inh,KCNK9 block conf,Kir2-1 spec,KCNK9 uninduced
COc1cc(C(=O)Nc2ccc(N3CCN(C(=O)c4ccc(C)cc4)CC3)cc2)cc(OC)c1OC,i,i,-7,i,i,x,x,x
COc1cccc(C(=O)NCCS(=O)(=O)NCCCc2ccccc2)c1,i,i,-11,i,i,x,x,x
O=C(NCCN1CCN(c2ccc([N+](=O)[O-])cc2)CC1)NCc1ccccc1,i,i,-5,i,i,x,x,x
CCN(CC(=O)NC(=O)NC1CCCCC1)Cc1ccccc1,i,i,-7,i,i,i,i,i
O=C1c2ccccc2C2=Nc3ccccc3SC(c3cccc(F)c3)C12 (stereo unspecified),i,-15*,-4,i,i,56%*,i,56%*
COc1ccc(NC(=O)CN2CCN(c3ccccc3Cl)CC2)cc1,i,i,-12,i,i,i,i,i
O=C(NCCCN1CCOCC1)c1cccc(S(=O)(=O)Nc2ccccc2Cl)c1,i,i,-4,i,i,x,x,x
CSCC(=O)Nc1ccc(F)c(Cl)c1,i,i,-7,i,i,i,i,i
Cc1ccc(-c2csc(N3CCC(C(N)=O)CC3)n2)cc1,i,x,x,x,x,x,x,x
Cn1cc(CN2CCN(c3ccc(Cl)cn3)CC2)c(-c2ccccc2F)n1,i,i,-16,i,i,i,i,i
CCOC(=O)c1c(-c2ccccc2)oc2ccc(O)c(CN(C)C)c12,i,i,-6,i,i,x,x,x
CCc1ccc2oc(=O)cc(CN3CCCCC3)c2c1,i,i,-1,i,i,x,x,x
Cc1ccc(CNc2nc(-c3cccs3)nc3ccccc23)cc1,i,-8.8*,-17,i,i,36%*,i,30%*
COc1ccc(/C(N)=N/OC(=O)CSc2ccc(C)cc2)cc1OC,i,i,-8,i,i,x,x,x
CCCCC(CC)C(=O)Nc1ccc(C#N)cc1 (stereo unspecified),i,i,-2,i,i,x,x,x
O=C(COc1ccccc1F)Nc1nnc(C2CCCC2)s1,i,i,-8,i,i,x,x,x
N#C/C(=C\c1c(Cl)cccc1Cl)c1nc2ccccc2[nH]1,i,-8.8*,-13,i,i,46%*,i,i
COc1ccc2c(c1)C(=NNc1ccc(C(=O)O)cc1)c1cc(OC)ccc1-2,i,i,-8,i,i,i,i,i
Cc1cccc(OCCCCCn2ccnc2)c1C,i,i,-8,i,i,i,i,i
O=C(O)CCCCCn1c(SCC(=O)c2ccc(O)c(O)c2)nc2ccsc2c1=O,i,i,-12,i,i,x,x,x
CN(C)CCCN(C(=O)c1ccc(S(=O)(=O)N(C)C)cc1)c1nc2cc3c(cc2s1)OCO3,i,i,-7,i,i,x,x,x
Cc1ccc(NC2CCCN(C(=O)c3cn(C)c4ccccc34)C2)cc1C (stereo unspecified),i,i,-12,i,i,i,i,i
CC1=CC(c2ccc(Cl)cc2)n2nc(NC(=O)c3ccccc3)nc2N1 (stereo unspecified),i,i,-14,i,i,x,x,x
C=CCn1cnc2scc(-c3ccc(C)c(C)c3)c2c1=O,i,i,-4,i,i,i,i,i
Cc1nn(C(C)C)c(C)c1CN1CCCC(C(=O)c2cccc(OC(C)C)c2)C1 (stereo unspecified),i,i,-9,i,i,i,i,i
SMILES,KCNK3 inh,KCNK9 inh,hERG rescue,KCNQ1 pot,KCNQ1 inh,KCNK9 block conf,Kir2-1 spec,KCNK9 uninduced
COc1ccc(/C=C/C(=O)c2ccccc2)cc1COc1ccccc1F,-12*,-12*,-12,i,i,50%*,i,32%*
COc1ccc(C2Nc3ccccc3C(=O)N2Cc2ccco2)cc1COc1ccc(F)cc1 (stereo unspecified),i,-9*,-8,i,i,35%*,i,36%*
COc1ccccc1C1=NC(c2ccc(F)cc2)N=C1C (stereo unspecified),i,i,-10,i,i,i,i,i
COc1ccc(Cn2c(=O)sc3ccccc32)cc1,i,i,-8,i,i,x,x,x
C[C@H](CO)N1C[C@H](C)[C@@H](CN(C)C(=O)Nc2ccc3c(c2)OCO3)Oc2c(NC(=O)c3ccncc3)cccc2C1=O,i,x,x,x,x,x,x,x
Cc1cccc(C)c1NC(=O)CNC(=O)c1ccc(NS(=O)(=O)c2ccc3[nH]c(=O)[nH]c3c2)cc1,i,i,-12,i,i,x,x,x
COc1ccc(CN(CC(=O)NC2CCCC2)C(=O)CCC(=O)Nc2nc(C)cs2)cc1,i,i,-10,i,i,x,x,x
Cc1cccc(NC(=O)CSc2nnc(-c3ccncc3)n2CC2CCCO2)c1 (stereo unspecified),i,i,-3,i,i,x,x,x
CC(SCc1ccccc1)C(=O)Nc1ccc(F)cc1 (stereo unspecified),i,i,-10,i,i,x,x,x
Cc1cc(S(=O)(=O)N2CCCOC2CNC(=O)C(=O)NCc2cccs2)ccc1F (stereo unspecified),i,i,-8,i,i,x,x,x
Cc1nc(NCC(c2ccccc2)N(C)C)c2c(C)c(C)sc2n1 (stereo unspecified),i,i,-11,i,i,i,i,i
O=C(O)c1nn(Cc2ncc(-c3cccc(Cl)c3)o2)c(=O)c2ccccc12,i,i,-17,i,i,x,x,x
Cc1c(C)c2c(c(C)c1O)CCC(C)(C(=O)O)O2 (stereo unspecified),i,x,x,x,x,x,x,x
CCn1c(C(=O)N2CCCC(C(=O)NCCCc3ccccc3)C2)cc2sccc21 (stereo unspecified),i,i,-9,i,i,i,i,i
CC12CC(O)C3C(CCC4=CC(=O)CCC43C)C1CCC2=CCO (stereo unspecified),i,x,x,x,x,x,x,x
Cn1c(SCc2ccccc2)nnc1-c1cccs1,i,i,-7,i,i,x,x,x
